Here are results for 49 compounds from ChEMBL document CHEMBL1145835, “Novel potent 5-HT(1F) receptor agonists: structure-activity studies of a series of substituted N-[3-(1-methyl-4-piperidinyl)-1H-pyrrolo[3,2-b]pyridin-5-yl]amides” (J Med Chem, 2003).

In assay [1] the target is T1, 5-hydroxytryptamine receptor 1F (Homo sapiens, UniProt P30939).
T1 sequence (P30939 whole entry): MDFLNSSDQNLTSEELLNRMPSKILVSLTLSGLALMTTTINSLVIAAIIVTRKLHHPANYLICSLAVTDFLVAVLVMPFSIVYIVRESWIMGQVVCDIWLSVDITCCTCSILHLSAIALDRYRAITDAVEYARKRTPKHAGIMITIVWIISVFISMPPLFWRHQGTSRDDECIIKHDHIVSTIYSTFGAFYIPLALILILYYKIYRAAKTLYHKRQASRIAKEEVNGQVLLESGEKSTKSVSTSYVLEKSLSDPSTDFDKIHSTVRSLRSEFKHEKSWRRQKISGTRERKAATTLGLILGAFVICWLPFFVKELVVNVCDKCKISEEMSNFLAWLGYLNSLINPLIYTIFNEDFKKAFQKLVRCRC
Briefly: In vitro binding affinity was determined by radioligand binding assay using cell line expressing human 5-hydroxytryptamine 1F receptor. The procedure, abridged:
(§1)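 Ki (nM) from radioligand binding on cell lines each expressing one human serotonin receptor subtype. Values are means of at least three determinations with SEM. ND: Ki not determined, when a 10⁻⁷ M test ligand gave <50% displacement of radioligand.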

The target of assay [2] is T2, 5-hydroxytryptamine receptor 1A (Homo sapiens, UniProt P08908).
T2 sequence (P08908 whole entry): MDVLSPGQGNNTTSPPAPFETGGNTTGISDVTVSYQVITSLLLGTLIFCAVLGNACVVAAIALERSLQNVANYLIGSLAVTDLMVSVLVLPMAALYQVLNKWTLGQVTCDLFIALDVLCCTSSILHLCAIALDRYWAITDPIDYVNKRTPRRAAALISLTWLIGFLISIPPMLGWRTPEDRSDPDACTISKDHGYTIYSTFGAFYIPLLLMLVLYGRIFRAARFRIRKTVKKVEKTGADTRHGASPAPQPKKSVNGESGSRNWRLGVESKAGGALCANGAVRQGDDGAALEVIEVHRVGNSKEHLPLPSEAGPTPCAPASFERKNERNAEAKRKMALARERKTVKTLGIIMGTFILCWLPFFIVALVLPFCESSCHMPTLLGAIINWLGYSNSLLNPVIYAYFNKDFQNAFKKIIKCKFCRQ
As to the kind of experiment: In vitro binding affinity by radioligand binding assay using cell line expressing human 5-hydroxytryptamine 1A receptor. Put shortly: as §1

Assay [3] deals with 5-hydroxytryptamine receptor 1B (Homo sapiens, UniProt P28222). As to the kind of experiment: In vitro binding affinity by radioligand binding assay using cell line expressing human 5-hydroxytryptamine 1B receptor. The procedure, abridged:
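Ki (nM) from radioligand binding on cell lines each expressing one human serotonin receptor subtype. Values are means of at least three determinations with SEM.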

Assay [4] has as its target 5-hydroxytryptamine receptor 1D (Homo sapiens, UniProt P28221). Briefly: In vitro binding affinity by radioligand binding assay using cell line expressing human 5-hydroxytryptamine 1D receptor. Put shortly: as §1
The target in assay [5] is T1, 5-hydroxytryptamine receptor 1F. As to the kind of experiment: In vitro effective concentration for stimulation of [35S]GTP-gamma-S, binding in mouse LM(tk-)cells expressing the human 5-hydroxytryptamine 1F receptor. The class given is functional. (GTPγS is a poorly hydrolysed GTP analogue; its binding reports G protein activation.)
The target in assay [6] is T3, 5-hydroxytryptamine receptor 1F (Homo sapiens) (UniProt P30939).
T3 sequence (whole entry): T1 sequence (P30939 whole entry)
As to the kind of experiment: Maximum stimulation of [35S]GTP-gamma-S, binding expressed relative to the maximal effect of 5-hydroxytryptamine […]. In kind it is functional.

Sequence of 5-hydroxytryptamine receptor 1B (P28222 whole entry): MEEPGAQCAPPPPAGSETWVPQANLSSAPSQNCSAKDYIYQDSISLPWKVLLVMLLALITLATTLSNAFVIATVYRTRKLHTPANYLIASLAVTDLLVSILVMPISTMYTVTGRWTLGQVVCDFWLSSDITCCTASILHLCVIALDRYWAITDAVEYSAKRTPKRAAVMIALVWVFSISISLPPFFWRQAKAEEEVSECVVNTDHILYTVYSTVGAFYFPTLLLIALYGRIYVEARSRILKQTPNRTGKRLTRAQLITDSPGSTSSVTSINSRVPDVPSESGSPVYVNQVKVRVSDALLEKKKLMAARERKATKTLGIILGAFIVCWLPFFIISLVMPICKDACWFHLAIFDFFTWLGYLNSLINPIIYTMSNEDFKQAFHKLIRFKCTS
Sequence of 5-hydroxytryptamine receptor 1D (P28221 whole entry): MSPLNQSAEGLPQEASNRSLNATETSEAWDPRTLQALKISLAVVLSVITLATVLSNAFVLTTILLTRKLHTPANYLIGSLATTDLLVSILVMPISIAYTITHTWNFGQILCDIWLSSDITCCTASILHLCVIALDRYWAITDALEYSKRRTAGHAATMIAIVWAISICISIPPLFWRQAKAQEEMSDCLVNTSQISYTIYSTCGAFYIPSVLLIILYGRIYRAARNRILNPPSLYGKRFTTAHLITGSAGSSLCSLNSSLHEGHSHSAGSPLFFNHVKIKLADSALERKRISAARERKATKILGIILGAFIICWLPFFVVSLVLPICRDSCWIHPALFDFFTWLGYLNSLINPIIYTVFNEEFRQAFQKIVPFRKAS

The Ki is the equilibrium dissociation constant of an inhibitor or competing ligand from its target. A low value points to tighter binding. For the compound `CN1CCC(c2c[nH]c3ccc(NC(=O)C4CCCCC4)nc23)CC1`, the Ki in assay [1] came out at 20 nM; in assay [2] it was 660 nM.

On to `COc1cccc(C(=O)Nc2ccc3[nH]cc(C4CCN(C)CC4)c3n2)c1`, for which the Ki was 16 nM in assay [1] and 98 nM in assay [2].

Consider `COc1ccccc1C(=O)Nc1ccc2[nH]cc(C3CCN(C)CC3)c2n1`, for which the Ki in assay [3] was found to be 750 nM; in assay [1], 20 nM; in assay [2], 20 nM.

`CN1CCC(c2c[nH]c3ccc(NC(=O)c4ccccc4[N+](=O)[O-])nc23)CC1`: the Ki in assay [1] was determined as 19 nM; in assay [2], 64 nM; in assay [4], 170 nM.

`CC(C)N1CCC(c2c[nH]c3ccc(NC(=O)c4ccc(F)cc4)nc23)CC1` displayed a Ki in assay [1] of 30 nM.

What is called EC50 is the concentration at which the effect is half-maximal. In general, Emax refers to the greatest response seen or fitted, relative to the assay's reference. With `CN1CCC(c2c[nH]c3ccc(NC(=O)c4cccs4)nc23)CC1`, the Ki in assay [3] was 390 nM; in assay [1] it was 7.1 nM; in assay [2], 350 nM; in assay [4] it was 650 nM. In assay [5], this compound had an EC50 of 15 nM. In assay [6], this compound came in with an Emax of 61%.

`CC(=O)Nc1ccc2[nH]cc(C3CCNCC3)c2n1` yielded a Ki in assay [1] of 45 nM.

`CC(=O)Nc1cc2c(C3CCN(C)CC3)c[nH]c2cn1`: the Ki in assay [1] came to 210 nM; in assay [2], 2 nM; in assay [4], 39 nM.

For the compound `Cc1ccc(C(=O)Nc2ccc3[nH]cc(C4CCN(C)CC4)c3n2)cc1`, the Ki in assay [1] is 12 nM; in assay [2] it was 30 nM.

`CN1CCC(c2c[nH]c3ccc(OS(=O)(=O)c4ccc(F)cc4)nc23)CC1`: the inhibition constant Ki in assay [1] was determined as 7.5 nM; in assay [4] it was 30 nM.

Take `CCNC(=O)Nc1ccc2[nH]cc(C3CCN(C)CC3)c2n1`: the results for the Ki in assay [1] and in assay [4] were 3.8 nM and 40 nM, respectively.

For `CC(=O)Nc1ccc2[nH]cc(C3CCN(C)CC3)c2c1`, the Ki came out at 390 nM in assay [3], 9.7 nM in assay [1], 68 nM in assay [2] and 150 nM in assay [4].

In the case of `CN1CCC(c2c[nH]c3cnc(NC(=O)c4ccc(F)cc4)nc23)CC1`, the Ki in assay [3] amounted to 6000 nM; in assay [1], 67 nM; in assay [2], 200 nM; in assay [4], 1900 nM.

As to `CCCCN1CCC(c2c[nH]c3ccc(NC(=O)c4ccc(F)cc4)nc23)CC1`, the Ki in assay [1] was found to be 14 nM.

Take `Cc1cccc(C(=O)Nc2ccc3[nH]cc(C4CCN(C)CC4)c3n2)c1`: the Ki was found to be 1200 nM in assay [3], 5.8 nM in assay [1], 100 nM in assay [2] and 490 nM in assay [4].

For `CN1CCC(c2c[nH]c3cnc(NC(=O)c4ccc(F)cc4)cc23)CC1`, the Ki stood at 80 nM in assay [3], 13 nM in assay [1], 17 nM in assay [2] and 53 nM in assay [4].

In the case of `CN1CCC(c2c[nH]c3ccc(NC(=O)C(C)(C)C)nc23)CC1`, the inhibition constant Ki in assay [1] was 62 nM.

In the case of `CN1CCC(c2c[nH]c3ccc(NC(=O)c4cccc(F)c4)nc23)CC1`, the Ki was 1600 nM in assay [3], 11 nM in assay [1], 135 nM in assay [2] and 690 nM in assay [4].

`CCN1CC=C(c2c[nH]c3ccc(NC(C)=O)nc23)CC1`: in assay [1], the Ki was 21 nM.

`CN1CCC(c2c[nH]c3ccc(NS(=O)(=O)c4ccc(F)cc4)nc23)CC1` gave a Ki in assay [1] of 27 nM.

The compound `CCN1CC=C(c2c[nH]c3ccc(NC(=O)c4ccc(F)cc4)nc23)CC1` registered a Ki in assay [1] of 25 nM.

`O=C(Nc1ccc2[nH]cc(C3CCN(CCc4ccccc4)CC3)c2n1)c1ccc(F)cc1` returned a Ki in assay [1] of 75 nM.

Take `CN1CCC(c2c[nH]c3ccc(NC(=O)c4cccc(C#N)c4)nc23)CC1`: the values for the Ki in assay [3], in assay [1] and in assay [2] were 590 nM, 11 nM and 100 nM, respectively.

For the compound `Cc1ccccc1C(=O)Nc1ccc2[nH]cc(C3CCN(C)CC3)c2n1`, the Ki in assay [3] worked out at 150 nM; in assay [1], 12 nM; in assay [2], 106 nM; in assay [4], 440 nM.

As to `CCC(=O)Nc1ccc2[nH]cc(C3CCNCC3)c2n1`, the Ki in assay [1] was 35 nM.

In the case of `CN1CCC(c2c[nH]c3ccc(NS(C)(=O)=O)nc23)CC1`, the figures for the Ki in assay [3], in assay [1] and in assay [4] were 610 nM, 19 nM and 380 nM, respectively.

Regarding `CN1CCC(c2c[nH]c3ccc(NC(=O)c4ccoc4)nc23)CC1`, the Ki in assay [3] amounted to 930 nM; in assay [1], 4.6 nM; in assay [2] it was 840 nM; in assay [4], 1100 nM. The same compound had an EC50 in assay [5] of 11 nM. Also, the maximal response (Emax) in assay [6] was determined as 88%.

With `CN1CCC(c2c[nH]c3ccc(NC(=O)c4cccc([N+](=O)[O-])c4)nc23)CC1`, the Ki worked out at 390 nM in assay [3], 42 nM in assay [1], 130 nM in assay [2] and 330 nM in assay [4].

In turn, `CCCN1CCC(c2c[nH]c3ccc(NC(=O)c4ccc(F)cc4)nc23)CC1` gave a Ki in assay [1] of 18 nM.

As to `COc1ccc2[nH]cc(C3CCN(C)CC3)c2n1`, the Ki was 110 nM in assay [3], 23 nM in assay [1] and 23 nM in assay [4].

As to `CN1CCC(c2c[nH]c3ccc(O)nc23)CC1`, in assay [1], the affinity, expressed as Ki, was 100 nM.

For `CCCCCCCC(=O)Nc1ccc2[nH]cc(C3CCN(C)CC3)c2n1`, the Ki is 32 nM in assay [3], 20 nM in assay [1] and 110 nM in assay [4].

In assay [1], `CCCCC(=O)Nc1ccc2[nH]cc(C3CCN(C)CC3)c2n1` gave a Ki of 14 nM.

For the compound `CC(=O)Nc1ncc2[nH]cc(C3CCN(C)CC3)c2n1`, the Ki was 2900 nM in assay [3], 220 nM in assay [1], 780 nM in assay [2] and 470 nM in assay [4].

Consider `CN1CCC(c2c[nH]c3ccc(NC(=O)c4ccc(Cl)cc4Cl)nc23)CC1`, for which the Ki in assay [1] is 4.1 nM; in assay [2], 5.1 nM; in assay [4], 83 nM.

With `CN1CCC(c2c[nH]c3ccc(OS(C)(=O)=O)nc23)CC1`, the Ki in assay [3] is 25 nM; in assay [1] it was 4.7 nM; in assay [4] it was 8 nM.

`CN1CCC(c2c[nH]c3ccc(NC(=O)c4ccccc4F)nc23)CC1`: the inhibition constant Ki was 19 nM in assay [1] and 42 nM in assay [2].

For the compound `CNC(=O)Nc1ccc2[nH]cc(C3CCN(C)CC3)c2n1`, the Ki was 14 nM in assay [3], 2.5 nM in assay [1] and 8.5 nM in assay [4].

In assay [1], `O=C(Nc1ccc2[nH]cc(C3CCNCC3)c2n1)c1ccc(F)cc1` came in with a Ki of 9.5 nM.

Regarding `CN1CCC(c2c[nH]c3ccc(NC(=O)c4ccncc4)nc23)CC1`, the Ki came to 330 nM in assay [3], 8.4 nM in assay [1], 40 nM in assay [2] and 420 nM in assay [4]. Further, in assay [5], the EC50 was determined as 11 nM. The compound also showed an Emax in assay [6] of 97%.

Consider `CN1CCC(c2c[nH]c3ccc(NC(=O)c4ccccn4)nc23)CC1`, for which the Ki is 1000 nM in assay [3], 6.3 nM in assay [1], 41 nM in assay [2] and 820 nM in assay [4]. Moreover, a half-maximal response in assay [5] (EC50) required 25 nM. In addition, in assay [6], the Emax was 63%.

Take `CN1CCC(c2c[nH]c3ccc(N)nc23)CC1`: the results for the Ki in assay [3], in assay [1] and in assay [4] were 800 nM, 100 nM and 420 nM, respectively.

In the case of `CN1CCC(c2c[nH]c3ccc(NC(=O)c4ccc([N+](=O)[O-])cc4)nc23)CC1`, the Ki in assay [3] was determined as 270 nM; in assay [1], 7.7 nM; in assay [2], 38 nM; in assay [4], 340 nM.

In the case of `CN1CCC(c2c[nH]c3ccc(NC(=O)c4ccco4)nc23)CC1`, the inhibition constant (Ki) in assay [3] turned out to be 1100 nM; in assay [1] it was 13 nM; in assay [2], 560 nM; in assay [4] it was 930 nM. Also, the EC50 in assay [5] stood at 11 nM. The Emax in assay [6] turned out to be 82%.

In assay [1], `CCN1CCC(c2c[nH]c3ccc(NC(=O)c4ccc(F)cc4)nc23)CC1` had a Ki of 170 nM.

The compound `CCCCCC(=O)Nc1ccc2[nH]cc(C3CCN(C)CC3)c2n1` gave a Ki in assay [1] of 13 nM.

As to `CN1CCC(c2c[nH]c3ccc(NC(=O)Nc4ccc(F)cc4)nc23)CC1`, the Ki amounted to 3.2 nM in assay [3], 11 nM in assay [1] and 3.8 nM in assay [4].

With `CN1CCC(c2c[nH]c3ccc(NC(=O)c4ccc(F)cc4)cc23)CC1`, the Ki in assay [1] came out at 2.1 nM; in assay [2] it was 22 nM; in assay [4] it was 430 nM.

As for `CN1CCC(c2c[nH]c3ccc(NC(=O)C4CCCC4)nc23)CC1`, the Ki in assay [3] was 640 nM; in assay [1], 11 nM; in assay [2], 2000 nM; in assay [4] it was 740 nM.
